The source made the active and inactive calls. No cut-off for these calls is given here.
Assays:
[1] = target: Epidermal growth factor receptor (Homo sapiens, UniProt P00533); test: Inhibition of wild type EGFR (unknown origin) using FAM-labeled peptide substrate after 10 mins by mobility shift assay
A549 [2] = test: Induction of morphological changes in human A549 cells assessed as chromatin condensation at 1.09 uM after 12 hrs by acridine orange staining based fluorescence microscopic method; format: functional, cell-based
In short: (§1)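 A549 cells, grown in MEM with 10% FBS, were exposed to compound for 12 h alongside an untreated control group. They were stained with acridine orange alone and viewed by inverted and fluorescence microscopy. Nuclear colour (green versus red), cell shrinkage, edge clarity, refraction and chromatin condensation were assessed visually.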

A549 [3] = test: Induction of apoptosis in human A549 cells assessed as early apoptotic cells at 0.5 uM after 48 hrs by Annexin V-FITC/propidium iodide staining based flow cytometry (reference value: 5.61%); format: functional
A549 [4] = test: Induction of apoptosis in human A549 cells assessed as late apoptotic cells at 0.5 uM after 48 hrs by Annexin V-FITC/propidium iodide staining based flow cytometry (reference value: 2.07%); format: functional
A549 [5] = test: Induction of apoptosis in human A549 cells assessed as live cells at 0.5 uM after 48 hrs by Annexin V-FITC/propidium iodide staining based flow cytometry (reference value: 91.81%); format: functional
MCF7 = test: Antiproliferative activity against human MCF7 cells after 72 hrs by MTT assay; format: functional, cell-based
PC-3 = test: Antiproliferative activity against human PC3 cells after 72 hrs by MTT assay; format: functional, cell-based
In short: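 Cells grown in MEM with 10% FBS. About 4×10³ cells per well seeded and incubated 24 h at 37 °C, 5% CO₂. Compounds added at indicated final concentrations for 72 h. MTT at 5 µg/mL final for 4 h at 37 °C. Formazan dissolved in DMSO, absorbance read at 492 nm with 630 nm reference. Tested three times; IC50 is the mean of two determinations.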

A549 [6] = test: Induction of apoptosis in human A549 cells assessed as necrotic cells at 0.5 uM after 48 hrs by Annexin V-FITC/propidium iodide staining based flow cytometry (reference value: 0.51%); format: functional
A549 [7] = test: Induction of morphological changes in human A549 cells assessed as cell shrinkage at 1.09 uM after 12 hrs by acridine orange staining based fluorescence microscopic method; format: functional; in short: as §1
A549 [8] = test: Induction of apoptosis in human A549 cells at 1.09 uM after 12 hrs by acridine orange staining based fluorescence microscopic method; format: functional, cell-based; in short: as §1
A549 [9] = test: Antiproliferative activity against human A549 cells after 72 hrs by MTT assay; format: functional, cell-based
[10] = target: Epidermal growth factor receptor (Homo sapiens, UniProt P00533, T790M); test: Inhibition of wild type EGFR T790M mutant (unknown origin) using FAM-labeled peptide substrate after 10 mins by mobility shift assay
Epidermal growth factor receptor (Homo sapiens, UniProt P00533, T790M), sequence (P00533 25-1210 T790M limits assumed): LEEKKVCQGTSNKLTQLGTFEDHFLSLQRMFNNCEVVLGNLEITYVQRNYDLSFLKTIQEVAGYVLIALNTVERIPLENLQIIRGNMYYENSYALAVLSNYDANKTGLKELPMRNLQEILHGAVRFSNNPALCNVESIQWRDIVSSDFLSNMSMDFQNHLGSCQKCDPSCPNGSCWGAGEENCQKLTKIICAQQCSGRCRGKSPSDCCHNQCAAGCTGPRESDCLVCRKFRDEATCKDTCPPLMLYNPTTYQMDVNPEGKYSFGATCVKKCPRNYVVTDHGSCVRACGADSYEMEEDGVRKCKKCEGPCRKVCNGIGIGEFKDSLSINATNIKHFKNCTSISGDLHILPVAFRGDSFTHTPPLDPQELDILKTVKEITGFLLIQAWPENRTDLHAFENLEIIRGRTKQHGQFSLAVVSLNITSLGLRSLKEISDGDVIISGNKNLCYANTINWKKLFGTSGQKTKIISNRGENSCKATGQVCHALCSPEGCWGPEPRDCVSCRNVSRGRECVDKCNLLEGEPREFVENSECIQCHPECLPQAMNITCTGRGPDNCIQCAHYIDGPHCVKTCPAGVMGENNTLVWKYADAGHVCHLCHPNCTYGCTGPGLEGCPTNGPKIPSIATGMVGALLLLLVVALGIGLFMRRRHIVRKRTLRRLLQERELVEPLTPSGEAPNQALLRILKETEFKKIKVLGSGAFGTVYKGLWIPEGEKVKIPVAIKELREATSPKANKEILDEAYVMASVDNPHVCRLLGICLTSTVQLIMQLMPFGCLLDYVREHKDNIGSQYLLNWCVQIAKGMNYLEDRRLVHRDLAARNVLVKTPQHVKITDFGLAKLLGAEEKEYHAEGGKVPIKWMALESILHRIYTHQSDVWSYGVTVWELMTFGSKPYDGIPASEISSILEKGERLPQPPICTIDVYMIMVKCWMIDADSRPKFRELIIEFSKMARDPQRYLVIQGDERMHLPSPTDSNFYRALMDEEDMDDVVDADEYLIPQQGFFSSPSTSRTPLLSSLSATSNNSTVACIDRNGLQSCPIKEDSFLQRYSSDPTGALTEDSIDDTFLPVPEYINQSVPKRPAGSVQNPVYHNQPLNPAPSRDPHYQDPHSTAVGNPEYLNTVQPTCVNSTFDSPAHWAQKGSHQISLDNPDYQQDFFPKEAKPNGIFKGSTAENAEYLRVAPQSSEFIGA

Epidermal growth factor receptor (Homo sapiens, UniProt P00533), sequence (P00533 whole entry): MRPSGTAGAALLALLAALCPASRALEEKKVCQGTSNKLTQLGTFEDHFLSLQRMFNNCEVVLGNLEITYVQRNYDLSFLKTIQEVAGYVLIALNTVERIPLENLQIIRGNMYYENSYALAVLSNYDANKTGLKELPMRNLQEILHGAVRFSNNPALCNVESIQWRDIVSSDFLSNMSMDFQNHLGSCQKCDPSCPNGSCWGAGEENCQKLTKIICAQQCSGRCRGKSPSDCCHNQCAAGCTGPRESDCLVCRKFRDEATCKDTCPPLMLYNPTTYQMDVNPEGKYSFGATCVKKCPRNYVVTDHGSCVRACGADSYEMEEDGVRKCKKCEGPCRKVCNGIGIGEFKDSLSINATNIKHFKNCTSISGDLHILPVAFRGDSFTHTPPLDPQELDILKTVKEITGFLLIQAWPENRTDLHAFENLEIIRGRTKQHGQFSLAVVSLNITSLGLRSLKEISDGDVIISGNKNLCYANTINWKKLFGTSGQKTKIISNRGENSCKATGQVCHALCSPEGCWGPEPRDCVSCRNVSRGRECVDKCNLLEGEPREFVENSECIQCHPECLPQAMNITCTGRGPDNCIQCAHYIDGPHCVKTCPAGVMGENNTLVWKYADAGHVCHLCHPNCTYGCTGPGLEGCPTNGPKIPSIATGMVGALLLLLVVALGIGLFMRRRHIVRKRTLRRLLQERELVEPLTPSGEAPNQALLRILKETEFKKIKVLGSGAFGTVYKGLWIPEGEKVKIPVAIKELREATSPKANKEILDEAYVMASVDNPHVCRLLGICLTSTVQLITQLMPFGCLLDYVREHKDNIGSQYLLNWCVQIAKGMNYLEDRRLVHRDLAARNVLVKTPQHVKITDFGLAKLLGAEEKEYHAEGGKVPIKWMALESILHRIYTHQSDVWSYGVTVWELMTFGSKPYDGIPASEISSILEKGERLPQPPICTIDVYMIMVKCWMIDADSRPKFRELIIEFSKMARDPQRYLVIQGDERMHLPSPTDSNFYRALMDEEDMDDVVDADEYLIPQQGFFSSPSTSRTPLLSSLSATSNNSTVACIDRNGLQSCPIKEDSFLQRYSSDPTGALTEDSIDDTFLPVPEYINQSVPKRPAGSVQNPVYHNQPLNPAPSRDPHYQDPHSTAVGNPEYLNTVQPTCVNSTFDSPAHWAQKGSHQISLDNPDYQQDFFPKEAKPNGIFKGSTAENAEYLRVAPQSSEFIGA

IC50 [1]: 5 nM
IC50 (MCF7; MCF7, 72 h): 1340 nM
IC50 (PC-3; PC-3, 72 h): 1230 nM
IC50 (A549 [9]; A549, 72 h): 1090 nM
IC50 [10]: 26 nM
SMILES: CN(C)C/C=C/C(=O)Nc1cc2c(N3CCc4ccccc43)ncnc2cc1O[C@@H]1CCOC1
Activity (A549 [2]): Active
Activity (A549 [3]): 14.59%
Activity (A549 [4]): 4.59%
Activity (A549 [5]): 80.01%
Activity (MCF7): Dose-dependent effect
Activity (PC-3): Dose-dependent effect
Activity (A549 [6]): 0.81%
Activity (A549 [7]): Active
Activity (A549 [8]): Active
Activity (A549 [9]): Dose-dependent effect
